Assay results from ChEMBL document CHEMBL3525987, “Assessment of exposure of metabolites in preclinical species and humans at steady state from the single-dose radiolabeled absorption, distribution, metabolism, and excretion studies: a case study” (Drug Metab Dispos, 2012).

Key:
[1] = Half life in female Sprague-Dawley rat plasma at 10 mg/kg, po administered as single dose via gavage by LC-MS/MS analysis; assay type: ADME, organism-based; design: dose 10 mg/kg, dosed compound name [14C]lixivaptan, route oral
How it was run: (§1)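 Jugular-vein cannulated SD rats (5/gender) given gavage [14C]drug 10 mg/kg in pluronic F68/water; K2EDTA blood 0.25-168 h with donor blood replacement. Parent by validated LC-MS/MS, radioactivity by LSC; Tmax observed; t1/2 = 0.693/kel by terminal log-linear regression.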

[2] = Cmax in human plasma at 100 mg, po administered as single dose by LC-MS/MS analysis; assay type: ADME, organism-based; design: dose 100 mg, route oral, dosed compound name [14C]lixivaptan
How it was run: (§2)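 Fasted healthy males took one oral 100 mg (200 µCi) [14C]lixivaptan dose. Plasma was drawn from predose to 144 h. Total radioactivity was measured by LSC and converted to ng-equiv/ml via the dose specific activity; lixivaptan by validated LC-MS/MS. Noncompartmental analysis: Cmax observed; kel by log-linear regression; AUC0-t by linear trapezoid; extrapolation as Cest/kel.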

[3] = Tmax in female Sprague-Dawley rat plasma at 10 mg/kg, po administered as single dose via gavage by LC-MS/MS analysis; assay type: ADME, organism-based; design: dose 10 mg/kg, dosed compound name [14C]lixivaptan, route oral; how it was run: as §1
[4] = AUC(0 to t) in male beagle dog plasma at 10 mg/kg, po administered as single dose by LC-MS/MS analysis; assay type: ADME, organism-based, Canis lupus familiaris; design: dose 10 mg/kg, dosed compound name [14C]lixivaptan, route oral
How it was run: (§3)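 Four male beagles were fasted 18 h and gavaged once with 10 mg/kg (2 ml/kg) [14C]lixivaptan as a 5.0 mg/ml water/pluronic F68 suspension. Jugular K2EDTA blood was sampled from 0.25 to 168 h. Plasma total radioactivity was counted by LSC as ng-equiv/ml and lixivaptan by validated LC-MS/MS. Noncompartmental Cmax, t1/2 and trapezoidal AUC were derived.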

[5] = Half life in human plasma at 100 mg, po administered as single dose by LC-MS/MS analysis; assay type: ADME, organism-based; design: dosed compound name [14C]lixivaptan
How it was run: (§4)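 Single oral 100 mg [14C]drug to healthy male volunteers; plasma at 0.25-144 h. Parent by validated LC-MS/MS, total radioactivity by LSC as ng-equiv/ml; Tmax from observed data; t1/2 = 0.693/kel from log-linear terminal regression.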

[6] = Tmax in male beagle dog plasma at 10 mg/kg, po administered as single dose by LC-MS/MS analysis; assay type: ADME, organism-based, Canis lupus familiaris; design: dose 10 mg/kg, dosed compound name [14C]lixivaptan, route oral
How it was run: (§5)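 Male beagles given 10 mg/kg [14C]drug oral suspension; jugular K2EDTA blood at 0.25-168 h. Parent by validated LC-MS/MS, total radioactivity by LSC; Tmax observed; t1/2 = 0.693/kel from terminal log-linear regression.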

[7] = AUC(0 to infinity) in female Sprague-Dawley rat plasma at 10 mg/kg, po administered as single dose via gavage by LC-MS/MS analysis; assay type: ADME, organism-based; design: time infinity, dose 10 mg/kg, dosed compound name [14C]lixivaptan, route oral
How it was run: (§6)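 Jugular-cannulated Sprague-Dawley rats (5/gender) were fasted 18 h and gavaged once with 10 mg/kg [14C]lixivaptan suspended in water/pluronic F68. K2EDTA blood was taken at 0.25–168 h, with donor blood replaced from 1 h on. Total radioactivity was read by LSC (ng-equiv/ml) and parent by validated LC-MS/MS. Noncompartmental Cmax, log-linear kel and trapezoidal AUC followed.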

[8] = Half life in male Sprague-Dawley rat plasma at 10 mg/kg, po administered as single dose via gavage by LC-MS/MS analysis; assay type: ADME, organism-based; design: dose 10 mg/kg, dosed compound name [14C]lixivaptan, route oral; how it was run: as §1
[9] = Tmax in human plasma at 100 mg, po administered as single dose by LC-MS/MS analysis; assay type: ADME, organism-based; design: dosed compound name [14C]lixivaptan; how it was run: as §4
[10] = AUC(0 to infinity) in human plasma at 100 mg, po administered as single dose by LC-MS/MS analysis; assay type: ADME, organism-based; design: dose 100 mg, route oral, time infinity, dosed compound name [14C]lixivaptan; how it was run: as §2
[11] = AUC at steady state in human at 100 mg, po qd for 7 days by LC/MS/MS analysis; assay type: ADME, organism-based; design: dosed compound name Lixivaptan; settings: plasma
How it was run: (§7)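 Phase 1 human study with lixivaptan 100 mg orally once daily and blood taken on the final day. Parent and two abundant metabolites were quantified in plasma with a validated LC-MS/MS assay.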

[12] = Cmax in male beagle dog plasma at 10 mg/kg, po administered as single dose by LC-MS/MS analysis; assay type: ADME, organism-based, Canis lupus familiaris; design: dose 10 mg/kg, dosed compound name [14C]lixivaptan, route oral; how it was run: as §3
[13] = Cmax in male Sprague-Dawley rat plasma at 10 mg/kg, po administered as single dose via gavage by LC-MS/MS analysis; assay type: ADME, organism-based; design: dose 10 mg/kg, dosed compound name [14C]lixivaptan, route oral; how it was run: as §6
[14] = Cmax in female Sprague-Dawley rat plasma at 10 mg/kg, po administered as single dose; assay type: ADME, organism-based; design: dose 10 mg/kg, dosed compound name [14C]lixivaptan, route oral; how it was run: as §6
[15] = AUC(0 to t) in human plasma at 100 mg, po administered as single dose by LC-MS/MS analysis; assay type: ADME, organism-based; design: dosed compound name [14C]lixivaptan; how it was run: as §2
[16] = AUC(0 to infinity) in male beagle dog plasma at 10 mg/kg, po administered as single dose by LC-MS/MS analysis; assay type: ADME, organism-based, Canis lupus familiaris; design: time infinity, dose 10 mg/kg, dosed compound name [14C]lixivaptan, route oral; how it was run: as §3
[17] = AUC(0 to t) in male Sprague-Dawley rat plasma at 10 mg/kg, po administered as single dose via gavage by LC-MS/MS analysis; assay type: ADME, organism-based; design: dose 10 mg/kg, dosed compound name [14C]lixivaptan, route oral; how it was run: as §6
[18] = Tmax in male Sprague-Dawley rat plasma at 10 mg/kg, po administered as single dose via gavage by LC-MS/MS analysis; assay type: ADME, organism-based; design: dose 10 mg/kg, dosed compound name [14C]lixivaptan, route oral; how it was run: as §1
[19] = AUC(0 to t) in female Sprague-Dawley rat plasma at 10 mg/kg, po administered as single dose via gavage by LC-MS/MS analysis; assay type: ADME, organism-based; design: dose 10 mg/kg, dosed compound name [14C]lixivaptan, route oral; how it was run: as §6
[20] = AUC(0 to infinity) in male Sprague-Dawley rat plasma at 10 mg/kg, po administered as single dose via gavage by LC-MS/MS analysis; assay type: ADME, organism-based; design: time infinity, dose 10 mg/kg, dosed compound name [14C]lixivaptan, route oral; how it was run: as §6
Homo sapiens = experiment: Drug concentration at steady state in human at 100 mg, po qd for 7 days by LC/MS/MS analysis; assay type: ADME, organism-based; design: dosed compound name Lixivaptan; settings: in vivo, 168 h; how it was run: as §7
[21] = Half life in male beagle dog plasma at 10 mg/kg, po administered as single dose by LC-MS/MS analysis; assay type: ADME, organism-based, Canis lupus familiaris; design: dose 10 mg/kg, dosed compound name [14C]lixivaptan, route oral; how it was run: as §5

half-life [1]: 252 min
Cmax [2]: 437 ng/mL
Tmax [3]: 48 min
AUC(0-t) [4]: 4700 ng·h/mL
half-life [5]: 586 min
Tmax [6]: 48 min
AUC(0-inf) [7]: 1890 ng·h/mL
half-life [8]: 78 min
Tmax [9]: 42 min
AUC(0-inf) [10]: 1570 ng·h/mL
AUC at 168 h [11]: 2960 ng·h/mL
Cmax [12]: 759 ng/mL
Cmax [13]: 91 ng/mL
Cmax [14]: 338 ng/mL
AUC(0-t) [15]: 1540 ng·h/mL
AUC(0-inf) [16]: 4870 ng·h/mL
AUC(0-t) [17]: 140 ng·h/mL
Tmax [18]: 48 min
AUC(0-t) [19]: 1530 ng·h/mL
AUC(0-inf) [20]: 219 ng·h/mL
Css (Homo sapiens): 514 ng/mL
half-life [21]: 528 min
SMILES: Cc1ccc(F)cc1C(=O)Nc1ccc(C(=O)N2Cc3cccn3Cc3ccccc32)c(Cl)c1 [LIXIVAPTAN]
